The results in this text go back to ChEMBL document CHEMBL2321773, “Colloidal aggregation causes inhibition of G protein-coupled receptors” (J Med Chem, 2013).

Calls of active or inactive are those of the source. The calls are words filed in the database; no cut-off is given here. Where only a bound is given, the exact number is not on record here.

In general, inhibition refers to the drop in the measured response relative to a control, in per cent. The term IC50 denotes the point on the concentration scale where inhibition reaches its midpoint.

For assay [1], the target named is T1, Vasopressin V2 receptor (Homo sapiens, UniProt P30518). The assay is described as follows: Inhibition of vasopressin V2 receptor (unknown origin) assessed as change in intracellular calcium levels incubated with compound treated with Tween-80 by fluorometric analysis. The class given is functional, cell-based.
T1 sequence (P30518 whole entry): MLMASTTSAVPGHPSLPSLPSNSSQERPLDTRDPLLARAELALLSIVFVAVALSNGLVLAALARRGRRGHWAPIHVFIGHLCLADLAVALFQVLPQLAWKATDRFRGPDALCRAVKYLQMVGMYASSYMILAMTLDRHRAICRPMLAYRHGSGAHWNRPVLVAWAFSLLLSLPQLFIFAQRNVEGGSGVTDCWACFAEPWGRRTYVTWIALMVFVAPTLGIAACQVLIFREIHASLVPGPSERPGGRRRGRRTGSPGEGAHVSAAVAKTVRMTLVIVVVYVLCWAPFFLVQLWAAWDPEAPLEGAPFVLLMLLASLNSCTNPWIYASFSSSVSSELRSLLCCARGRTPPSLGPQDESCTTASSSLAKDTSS
Assay [2] addresses T1, Vasopressin V2 receptor. The experiment in a line: Inhibition of vasopressin V2 receptor (unknown origin) assessed as change in intracellular calcium levels treated with centrifuged compound solution by fluorometric analysis. The class given is functional, cell-based. On the technique in general: Calcium flux is commonly read through the fluorescence of an indicator in the cells.

Assay [3] concerns the target T2, C-C chemokine receptor type 4 (Homo sapiens) (UniProt P51679).
T2 sequence (whole entry): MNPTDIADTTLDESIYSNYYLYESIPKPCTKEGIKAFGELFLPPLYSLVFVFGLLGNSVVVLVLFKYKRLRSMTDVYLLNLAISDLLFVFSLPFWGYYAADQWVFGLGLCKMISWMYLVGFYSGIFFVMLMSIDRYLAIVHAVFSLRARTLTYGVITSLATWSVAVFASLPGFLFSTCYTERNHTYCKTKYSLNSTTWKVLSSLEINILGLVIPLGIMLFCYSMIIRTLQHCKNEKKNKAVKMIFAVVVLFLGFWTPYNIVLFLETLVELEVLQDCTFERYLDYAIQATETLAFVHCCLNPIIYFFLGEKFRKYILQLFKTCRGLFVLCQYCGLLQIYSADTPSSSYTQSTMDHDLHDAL
The assay is described as follows: (§1) Inhibition of CCL22-stimulated CCR4 in human HTLA cells pre-incubated for 20 mins with centrifuged compound solution measured on day 4 by beta arrestin-recruitment mediated luciferase reporter gene assay. The class given is cell-based. The procedure, abridged:
(§2)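 HTLA cells (stable β-arrestin2-TEV protease fusion, tTA-dependent firefly luciferase) transfected by CaPO4 with receptor-V2-tTA construct; next day plated 20 000 cells/well in 1% dialyzed FBS; day 3 serum-free DMEM; compound 0.001 nM–100 μM final in HBSS/20 mM HEPES pH 7.4 for 20 min, then 1 μM agonist overnight, 37 °C; day 4 luminescence after Bright-Glo 30 min; normalized to vehicle and reference; sigmoidal fit.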
On the technique in general: Reporter assays use an easily measured gene product as a stand-in for the process of interest.

In assay [4] the target is T1, Vasopressin V2 receptor. The assay is described as follows: Inhibition of vasopressin-stimulated vasopressin V2 receptor in human HTLA cells pre-incubated for 20 mins with Tween-80-treated compound solution measured on day 4 by beta arrestin-recruitment mediated luciferase reporter gene assay. It counts as cell-based. The procedure, abridged: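 Transfected HTLA β-arrestin/tTA-luciferase reporter cells were kept serum-free on day 3 and given compound (0.001 nM–100 μM final, pH 7.4 HEPES-HBSS buffer) for 20 min. They were then stimulated with 1 μM vasopressin overnight at 37 °C. Media was removed before day-4 luciferase read; normalized to vehicle/reference, sigmoidal regression.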

Assay [5] concerns the target T3, C-C chemokine receptor type 4 (Homo sapiens, UniProt P51679).
T3 sequence (P51679 whole entry): T2 sequence (whole entry)
The experiment in a line: Inverse agonist activity at CCR4 in human HTLA cells assessed as depression of basal activity incubated for 20 mins by beta arrestin-recruitment mediated luciferase reporter gene assay in absence of CCL22. The class given is cell-based. The procedure, abridged: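 β-Arrestin recruitment luciferase reporter in transfected HTLA cells without CCL22 agonist. Compounds ranged 0.001 nM to 100 μM final in HBSS/HEPES pH 7.4 buffer, with 20 min exposure in serum-free DMEM. Luminescence read on day 4.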

Assay [6] is described as follows: Inhibition of AmpC beta lactamase (unknown origin) incubated for 5 mins by UV-Vis spectrophotometric analysis in presence of Triton X-100.
Assay [7] concerns the target T4, Cruzipain (Trypanosoma cruzi, UniProt P25779). The assay is described as follows: Inhibition of Trypanosoma cruzi cruzaine using Z-Phe-Arg-aminomethylcoumarin as substrate incubated for 5 mins by spectrofluorimetric analysis in absence of Tween-80. In short, it runs like this: (§3)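 Cruzain at 0.4 nM final in 0.1 M sodium acetate pH 5.5 with 5 mM DTT and 1% DMSO. Compound preincubated with enzyme for 5 min, then 2.5 μM Z-FR-AMC added. Fluorescence increase (ex 355/em 460 nm) monitored for 5 min. Duplicate wells, two separate experiments. IC50 from variable-slope sigmoidal fit.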

The target of assay [8] is T4, Cruzipain. The experiment in a line: Inhibition of Trypanosoma cruzi cruzaine using Z-Phe-Arg-aminomethylcoumarin as substrate incubated for 5 mins by spectrofluorimetric analysis in presence of Tween-80. In short, it runs like this: as §3
Assay [9] can be described thus: Inhibition of AmpC beta lactamase (unknown origin) incubated for 5 mins by UV-Vis spectrophotometric analysis in absence of Triton X-100.
For assay [10], the target named is T5, C-X-C chemokine receptor type 1 (Homo sapiens) (UniProt P25024).
T5 sequence (whole entry): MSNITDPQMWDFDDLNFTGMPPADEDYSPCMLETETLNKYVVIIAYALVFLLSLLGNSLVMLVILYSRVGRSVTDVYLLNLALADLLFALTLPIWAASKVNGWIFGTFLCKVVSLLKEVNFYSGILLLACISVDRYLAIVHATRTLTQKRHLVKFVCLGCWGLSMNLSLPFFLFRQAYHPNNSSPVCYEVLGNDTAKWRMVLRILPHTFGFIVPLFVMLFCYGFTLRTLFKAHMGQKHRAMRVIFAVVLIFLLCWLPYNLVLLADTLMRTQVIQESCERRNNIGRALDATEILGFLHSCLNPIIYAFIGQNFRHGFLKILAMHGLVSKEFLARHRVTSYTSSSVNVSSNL
The experiment in a line: Inhibition of CX3CL1-stimulated CX3CR1 in human HTLA cells pre-incubated for 20 mins with centrifuged compound solution measured on day 4 by beta arrestin-recruitment mediated luciferase reporter gene assay.

A short description of assay [11]: Inhibition of AmpC beta lactamase (unknown origin) at 10 uM incubated for 5 mins. The procedure, abridged:
(§4)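 AmpC β-lactamase (1 nM) in 50 mM potassium phosphate pH 7.0 at room temperature; compound at 10 μM final from 10 mM DMSO stock, with or without 5 min preincubation with 1 μM vasopressin; enzyme incubated with sample 5 min, reaction started with 69 μM CENTA; absorbance change at 405 nm followed 2.5 min; quadruplicate.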

The nature of assay [12]: Inhibition of AmpC beta lactamase (unknown origin) at 10 uM incubated for 5 mins in presence of vasopressin. The procedure, abridged:
as §4

For assay [13], the target named is T1, Vasopressin V2 receptor. The experiment in a line: Inhibition of vasopressin-stimulated vasopressin V2 receptor in human HTLA cells pre-incubated for 20 mins with centrifuged compound solution measured on day 4 by beta arrestin-recruitment mediated luciferase reporter gene assay.
In assay [14] the target is T1, Vasopressin V2 receptor. The assay is described as follows: Inhibition of vasopressin-stimulated vasopressin V2 receptor in human HTLA cells pre-incubated for 20 mins measured on day 4 by beta arrestin-recruitment mediated luciferase reporter gene assay. The class given is cell-based.
The target in assay [15] is T3, C-C chemokine receptor type 4. The assay is described as §1. It counts as cell-based. In short, it runs like this: as §2
Assay [16] has the same target. The assay is described as follows: Inhibition of CCL22-stimulated CCR4 in human HTLA cells pre-incubated for 20 mins with Tween-80-treated compound solution measured on day 4 by beta arrestin-recruitment mediated luciferase reporter gene assay.
Assay [17] has the same target. The assay is described as follows: Inhibition of CCL22-stimulated CCR4 in human HTLA cells pre-incubated for 20 mins measured on day 4 by beta arrestin-recruitment mediated luciferase reporter gene assay.

T4 sequence (P25779 whole entry): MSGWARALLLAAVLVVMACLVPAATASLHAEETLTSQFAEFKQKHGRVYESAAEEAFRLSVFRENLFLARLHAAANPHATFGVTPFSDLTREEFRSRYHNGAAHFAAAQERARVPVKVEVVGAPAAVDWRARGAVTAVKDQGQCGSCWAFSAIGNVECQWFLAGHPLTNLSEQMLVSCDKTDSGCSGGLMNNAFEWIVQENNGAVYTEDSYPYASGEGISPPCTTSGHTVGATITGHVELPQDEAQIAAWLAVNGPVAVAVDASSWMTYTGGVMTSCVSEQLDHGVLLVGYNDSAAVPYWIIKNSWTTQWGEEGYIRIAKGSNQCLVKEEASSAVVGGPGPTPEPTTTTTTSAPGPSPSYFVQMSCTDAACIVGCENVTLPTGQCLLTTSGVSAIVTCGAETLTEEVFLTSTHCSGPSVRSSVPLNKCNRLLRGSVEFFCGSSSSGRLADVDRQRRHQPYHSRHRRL

Consider `Clc1ccccc1C(c1ccccc1)(c1ccccc1)n1ccnc1` [CLOTRIMAZOLE], for which the inhibition result on Vasopressin V2 receptor [1] and on Vasopressin V2 receptor [2] was “Active” each time. The inhibition result (in [3]; at Vasopressin V2 receptor [4]) was “inactive” in each case. The IC50 in assay [5] came to 1.6 µM.

For `O=c1c(-c2ccc(O)cc2)coc2cc(O)cc(O)c12` [GENISTEIN], the IC50 in assay [6] was more than 100 µM; against Cruzipain [7], 82.7 µM; on Cruzipain [8] it was more than 400 µM; in assay [9], 16.7 µM.

As to `O=c1c(O)c(-c2ccc(O)c(O)c2)oc2cc(O)cc(O)c12`, the inhibition entry in assay [10] is “inactive”.

Turning to `O=C1OC(c2cc(I)c(O)c(I)c2)(c2c(I)cc(O)cc2I)c2ccccc21` (stereo not drawn), the results for the inhibition in [11] and in assay [12] were 77% and 7%, respectively. Also, the inhibition entry on Vasopressin V2 receptor [1] and on Vasopressin V2 receptor [2] was “Active” each time. Besides, the inhibition entry in [10] and in assay [3] was “inactive” each time.

Turning to `O=c1cc(-c2ccc(O)c(O)c2)oc2cc(O)cc(O)c12` [LUTEOLIN], the IC50 in [6] is more than 100 µM; on Cruzipain [7], 27.3 µM; at Cruzipain [8] it was 156 µM; in assay [9], 21.9 µM.

In the case of `CCC(C)n1ncn(-c2ccc(N3CCN(c4ccc(OCC5COC(Cn6cncn6)(c6ccc(Cl)cc6Cl)O5)cc4)CC3)cc2)c1=O` (stereo not drawn) [ITRACONAZOLE], the IC50 against Vasopressin V2 receptor [13] is 11.9 µM; against Vasopressin V2 receptor [14] it was 0.794 µM; in [15], 7.2 µM; in assay [16] it was 12.6 µM; against Vasopressin V2 receptor [4] it was 6.31 µM; in assay [17], 0.501 µM. For the same molecule, the inhibition result on Vasopressin V2 receptor [1] and at Vasopressin V2 receptor [2] was “Active” in each case.
